ChEMBL document CHEMBL1133548, “Semisynthesis of antitumoral acetogenins: SAR of functionalized alkyl-chain bis-tetrahydrofuranic acetogenins, specific inhibitors of mitochondrial complex I” (J Med Chem, 2000)

Tests used:
[1] = target: Mitochondrial complex I; NADH oxidoreductase (Bos taurus) (UniProt P25708+P52505); assay: Relative potency of inhibition of NADH oxidase (IC50); 4-dehydroxy-4-hydroxylimonorolliniastatin-1 as standard; format: protein-complex assay
Summary of the method: (§1)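 Derived value: the compound's NADH oxidase IC50 expressed relative to that of the reference acetogenin. The oxidase assay used NADH-activated beef heart submitochondrial particles (0.28 nM complex I) oxidising 75 µM NADH aerobically without added quinone, at 22 °C and pH 7.4. Inhibitor was added stepwise with 5 min incubations on ice, and NADH decrease was followed at 340 nm.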

[2] = Ratio of IC50 of DB to that of NADH oxidase
Summary of the method: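 Ratio of two IC50 values measured on NADH-activated beef heart submitochondrial particles (0.28 nM complex I, 22 °C, pH 7.4 phosphate/EDTA). The numerator IC50 comes from NADH:decylubiquinone oxidoreductase (75 µM NADH, 30 µM DB, plus antimycin and cyanide). The denominator IC50 comes from aerobic NADH oxidase (75 µM NADH, no added quinone). Both activities were read at 340 nm.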

[3] = Percent of relative potency by NADH oxidase assay; summary of the method: as §1
[4] = target: Mitochondrial complex I; NADH oxidoreductase (Bos taurus, UniProt P25708+P52505); assay: Inhibition of NADH oxidase activity.; format: protein-complex assay
Mitochondrial complex I; NADH oxidoreductase, sequence (P25708 21-464 limits assumed, other chains not shown): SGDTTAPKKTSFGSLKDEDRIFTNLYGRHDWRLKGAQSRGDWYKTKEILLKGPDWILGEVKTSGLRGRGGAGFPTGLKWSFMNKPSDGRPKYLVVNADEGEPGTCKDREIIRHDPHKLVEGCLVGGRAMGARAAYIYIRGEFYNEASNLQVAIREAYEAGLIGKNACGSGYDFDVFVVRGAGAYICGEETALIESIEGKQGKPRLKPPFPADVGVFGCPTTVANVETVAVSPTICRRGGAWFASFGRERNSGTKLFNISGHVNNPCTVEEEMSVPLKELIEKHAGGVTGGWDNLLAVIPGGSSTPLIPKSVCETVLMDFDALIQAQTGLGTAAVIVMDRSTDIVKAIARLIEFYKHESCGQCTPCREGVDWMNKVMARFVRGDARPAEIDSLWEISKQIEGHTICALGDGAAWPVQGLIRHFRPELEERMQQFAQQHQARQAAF
Summary of the method: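 Beef-heart submitochondrial particles (sonicated frozen-thawed mitochondria), preactivated with 300 µM NADH, assayed at 22 °C in 50 mM potassium phosphate pH 7.4, 1 mM EDTA (0.28 nM complex I). Aerobic oxidation of 75 µM NADH with no added quinone, followed at 340 nm. Ethanolic compound added cumulatively, 5 min on ice per step, ethanol ≤2%. IC50 is the final concentration giving 50% inhibition.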

[5] = Inhibition of NADH decylubiquinone (DB) oxidoreductase activity.; set-up: species or system Bos taurus
Summary of the method: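 Beef heart submitochondrial particles from sonicated frozen-thawed mitochondria, NADH-activated (300 µM) at 0.5 mg·mL⁻¹. Assay at 22 °C in 50 mM K phosphate pH 7.4, 1 mM EDTA, 0.28 nM complex I, with 75 µM NADH, 30 µM decylubiquinone, 2 µM antimycin and 2 mM KCN. Inhibitor titrated as ethanolic additions (5 min on ice each). NADH loss read at 340 nm; IC50 taken at 50% inhibition.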

Row | SMILES | Relative potency [1] | Ratio [2] | Relative potency [3] | IC50 [4] | IC50 [5]
1 | CCCCCCCCCC[C@@H](O)[C@@H]1CC[C@@H]([C@@H]2CC[C@@H]([C@H](O)CCCCCCCCCC(O)CC3=CC(C)OC3=O)O2)O1 (stereo partly specified) [BULLATACIN] | 2 | 1.2 | 49 | 0.51 nM | 0.61 nM
2 | CCCCCC[C@@H](CCC[C@H](OS(C)(=O)=O)[C@H]1CC[C@H]([C@H]2CC[C@H]([C@@H](CCCCCCCCCCCCC3=C[C@H](C)OC3=O)OS(C)(=O)=O)O2)O1)OS(C)(=O)=O | 56 | 144 | – | 14.1 nM | 2040 nM
3 | CCCCCCCCCC[C@H](OS(C)(=O)=O)[C@H]1CC[C@@H]([C@@H]2CC[C@H]([C@@H](CCCCCCCCCC[C@H](CC3=C[C@H](C)OC3=O)OS(C)(=O)=O)OS(C)(=O)=O)O2)O1 | – | 260 | 6.7 | 1.68 nM | 438 nM
4 | CCCCCCCCCC/C(=N\O)[C@H]1CC[C@@H]([C@@H]2CC[C@H]([C@H](O)CCCCCCCCCC/C(CC3=C[C@H](C)OC3=O)=N\O)O2)O1 | 1.4 | 1.1 | 73.5 | 0.34 nM | 0.39 nM
5 | CCCCCC[C@H](O)CCC[C@H](O)[C@H]1CC[C@H]([C@H]2CC[C@H]([C@H](O)CCCCCCCCCCCCC3=C[C@H](C)OC3=O)O2)O1 [SQUAMOCIN] | 2.4 | 1.3 | 42.3 | 0.59 nM | 0.77 nM
6 | CCCCCCCCCC[C@H](O)[C@H]1CC[C@@H]([C@@H]2CC[C@H]([C@H](O)CCCCCCCCCC/C(CC3=C[C@H](C)OC3=O)=N\O)O2)O1 | 1 | 1.1 | 100 | 0.25 nM | 0.29 nM
7 | CCCCCC[C@H](CCC[C@@H](N=[N+]=[N-])[C@H]1CC[C@H]([C@H]2CC[C@H]([C@H](CCCCCCCCCCCCC3=C[C@H](C)OC3=O)N=[N+]=[N-])O2)O1)N=[N+]=[N-] | 72 | 17 | – | 18 nM | 315 nM
8 | CCCCCCC(=O)CCC[C@H](O)[C@H]1CC[C@H]([C@H]2CC[C@H]([C@H](O)CCCCCCCCCCCCC3=C[C@H](C)OC3=O)O2)O1 | 2.6 | 1.9 | 38.5 | 0.65 nM | 1.3 nM
9 | CCCCCCCCCC[C@H](O)[C@H]1CC[C@H]([C@H]2CC[C@H]([C@H](O)CCCCC(O)CCCCCCCC3=C[C@H](C)OC3=O)O2)O1 (stereo partly specified) | 3.8 | 2 | 26.3 | 0.95 nM | 1.9 nM
10 | CCCCCCCCCC[C@H](O)[C@H]1CC[C@H]([C@H]2CC[C@H]([C@H](O)CCCC/C(CCCCCCCC3=C[C@H](C)OC3=O)=N\O)O2)O1 | 1.4 | 2 | 73.5 | 0.34 nM | 0.67 nM
11 | CCCCCC[C@@H](CCC[C@H](OC(C)=O)[C@H]1CC[C@H]([C@H]2CC[C@H]([C@@H](CCCCCCCCCCCCC3=C[C@H](C)OC3=O)OC(C)=O)O2)O1)OC(C)=O | 20 | 587 | – | 5 nM | 2940 nM
12 | CCCCCC(CCCC[C@H](OC(C)=O)[C@H]1CC[C@H]([C@H]2CC[C@H]([C@@H](CCCCCCCCCCCCC3=C[C@H](C)OC3=O)OC(C)=O)O2)O1)OC(C)=O (stereo partly specified) | 8.4 | 118 | – | 2.1 nM | 248 nM
13 | CCCCCCCCCC[C@H](O)[C@H]1CC[C@@H]([C@@H]2CC[C@H]([C@H](O)CCCCCCCCCCC(=O)CC3=C[C@H](C)OC3=O)O2)O1 | 1.7 | 1.1 | 59.5 | 0.42 nM | 0.45 nM
14 | CCCCCCCCCCC(=O)[C@H]1CC[C@H]([C@H]2CC[C@H](C(=O)CCCCC(=O)CCCCCCCC3=C[C@H](C)OC3=O)O2)O1 | 6.6 | 1.5 | – | 1.65 nM | 2.5 nM
15 | CCCCCCCCCCC(=O)[C@H]1CC[C@@H]([C@@H]2CC[C@H]([C@H](O)CCCCCCCCCCC(=O)CC3=C[C@H](C)OC3=O)O2)O1 | 1.4 | 1.8 | 73.5 | 0.34 nM | 0.6 nM
16 | CCCCCC(CCCC[C@H](OS(C)(=O)=O)[C@H]1CC[C@H]([C@H]2CC[C@H]([C@@H](CCCCCCCCCCCCC3=C[C@H](C)OC3=O)OS(C)(=O)=O)O2)O1)OS(C)(=O)=O (stereo partly specified) | 12 | 22 | – | 2.9 nM | 64 nM
17 | CCCCCCCCCC[C@H](O)[C@H]1CC[C@@H]([C@@H]2CC[C@H]([C@H](O)CCCCCCCC[C@@H](O)CC3=C[C@H](C)OC3=O)O2)O1 | 1.3 | 2.5 | 75.8 | 0.33 nM | 0.83 nM
18 | CCCCCCCCCC[C@H](OC(C)=O)[C@H]1CC[C@@H]([C@@H]2CC[C@H]([C@@H](CCCCCCCCCC[C@H](CC3=C[C@H](C)OC3=O)OC(C)=O)OC(C)=O)O2)O1 | 5.8 | 1300 | – | 1.46 nM | 1890 nM
19 | CCCCCCCCCC[C@H](O)[C@H]1CC[C@H]([C@H]2CC[C@H]([C@H](O)CCCCCCCCCCCCC3=C[C@H](C)OC3=O)O2)O1 [BULLANIN] | 1.3 | 1.4 | 78.1 | 0.32 nM | 0.44 nM
20 | CCCCCCCCCC[C@H](O)[C@H]1CC[C@H]([C@H]2CC[C@H]([C@H](O)CCCCC(=O)CCCCCCCC3=C[C@H](C)OC3=O)O2)O1 [GUANACONE] | 6.1 | 1.4 | – | 1.52 nM | 2.1 nM
21 | CCCCCCCCCC[C@H](O)[C@H]1CC[C@@H]([C@@H]2CC[C@H]([C@H](O)CCCCCCCCCC[C@@H](O)CC3=C[C@H](C)OC3=O)O2)O1 [rolliniastatin-1] | 2.4 | 1.2 | 41.7 | 0.6 nM | 0.74 nM
22 | CCCCCC/C(CCC[C@H](O)[C@H]1CC[C@H]([C@H]2CC[C@H]([C@H](O)CCCCCCCCCCCCC3=C[C@H](C)OC3=O)O2)O1)=N\O | 3 | 1.2 | 33.8 | 0.74 nM | 0.9 nM
23 | CCCCC[C@H](O)CCCC[C@H](O)[C@H]1CC[C@H]([C@H]2CC[C@H]([C@H](O)CCCCCCCCCCCCC3=C[C@H](C)OC3=O)O2)O1 [MOTRILIN] | 1.6 | 2 | 61 | 0.41 nM | 0.81 nM
